Reference: ChEMBL document CHEMBL1759915, “Synthesis and anticancer effects of some novel pyrazolo[3,4-d]pyrimidine derivatives by generating reactive oxygen species in human breast adenocarcinoma cells” (Eur J Med Chem, 2011)
Values after ≈ are worked out from the molar mass of the structure shown.

Tests used:
[1] = tested on: MCF7; experiment: Effect on glutathione peroxidase level in human MCF7 cells assessed per mg protein at 2 ug/ml after 24 hrs (reference value: 11.20 +/- 1.36 U/mg of protein); format: functional
[2] = tested on: MCF7; experiment: Effect on DNA level in human MCF7 cells assessed per 10 '6 cells at 10 ug/ml after 24 hrs (reference value: 6.80 +/- 0.70 ug/10^6 cells); format: functional
Summary of the method: (§1)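 After 24 h exposure of MCF-7 cells to compound at 2, 5, 10 or 20 µg/ml at 37 °C, nucleic acids were precipitated from cell homogenates. DNA was extracted and assayed by the Zhou et al. method, and RNA by a kit-derived procedure. Results given per 10⁶ cells as means ± S.E. of four experiments versus untreated control.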

[3] = tested on: MCF7; experiment: Decrease in CAT level in human MCF7 cells; format: functional, cell-based
[4] = tested on: MCF7; experiment: Effect on hydrogen peroxide level in human MCF7 cells assessed per mg protein at 10 ug/ml by Wolf's method after 24 hrs (reference value: 12.50 +/- 1.54 nmol/mg of protein); format: functional
[5] = tested on: MCF7; experiment: Effect on glutathione peroxidase level in human MCF7 cells assessed per mg protein at 10 ug/ml after 24 hrs (reference value: 11.20 +/- 1.36 U/mg of protein); format: functional
[6] = tested on: MCF7; experiment: Effect on glutathione level in human MCF7 cells assessed per mg protein at 5 ug/ml by Ellman method after 24 hrs (reference value: 39.82 +/- 4.20 nmol/mg of protein); format: functional
[7] = tested on: MCF7; experiment: Effect on RNA level in human MCF7 cells assessed per 10 '6 cells at 10 ug/ml after 24 hrs (reference value: 11.50 +/- 0.70 ug/10^6 cells); format: functional; summary of the method: as §1
[8] = tested on: MCF7; experiment: Effect on DNA level in human MCF7 cells assessed per 10 '6 cells at 2 ug/ml after 24 hrs (reference value: 6.80 +/- 0.70 ug/10^6 cells); format: functional; summary of the method: as §1
[9] = tested on: MCF7; experiment: Decrease in RNA level in human MCF7 cells assessed per 10 '6 cells after 24 hrs relative to control; format: functional, cell-based; summary of the method: as §1
[10] = tested on: MCF7; experiment: Effect on SOD level in human MCF7 cells assessed per mg protein at 10 ug/ml after 24 hrs (reference value: 27.61+/- 3.72 U/mg of protein); format: functional
[11] = tested on: MCF7; experiment: Effect on RNA level in human MCF7 cells assessed per 10 '6 cells at 2 ug/ml after 24 hrs (reference value: 11.50 +/- 0.70 ug/10^6 cells); format: functional; summary of the method: as §1
[12] = tested on: MCF7; experiment: Effect on glutathione level in human MCF7 cells assessed per mg protein at 2 ug/ml by Ellman method after 24 hrs (reference value: 39.82 +/- 4.20 nmol/mg of protein); format: functional
[13] = tested on: MCF7; experiment: Decrease in glutathione level in human MCF7 cells; format: functional, cell-based
[14] = tested on: MCF7; experiment: Effect on SOD level in human MCF7 cells assessed per mg protein at 2 ug/ml after 24 hrs (reference value: 27.61+/- 3.72 U/mg of protein); format: functional
[15] = tested on: MCF7; experiment: Decrease in glutathione peroxidase level in human MCF7 cells; format: functional, cell-based
[16] = tested on: MCF7; experiment: Effect on RNA level in human MCF7 cells assessed per 10 '6 cells at 20 ug/ml after 24 hrs (reference value: 11.50 +/- 0.70 ug/10^6 cells); format: functional; summary of the method: as §1
[17] = tested on: MCF7; experiment: Effect on RNA level in human MCF7 cells assessed per 10 '6 cells at 5 ug/ml after 24 hrs (reference value: 11.50 +/- 0.70 ug/10^6 cells); format: functional; summary of the method: as §1
[18] = tested on: MCF7; experiment: Effect on hydrogen peroxide level in human MCF7 cells assessed per mg protein at 5 ug/ml by Wolf's method after 24 hrs (reference value: 12.50 +/- 1.54 nmol/mg of protein); format: functional
[19] = tested on: MCF7; experiment: Effect on SOD level in human MCF7 cells assessed per mg protein at 20 ug/ml after 24 hrs (reference value: 27.61+/- 3.72 U/mg of protein); format: functional
[20] = tested on: MCF7; experiment: Effect on hydrogen peroxide level in human MCF7 cells assessed per mg protein at 2 ug/ml by Wolf's method after 24 hrs (reference value: 12.50 +/- 1.54 nmol/mg of protein); format: functional
[21] = tested on: MCF7; experiment: Effect on glutathione level in human MCF7 cells assessed per mg protein at 10 ug/ml by Ellman method after 24 hrs (reference value: 39.82 +/- 4.20 nmol/mg of protein); format: functional
[22] = tested on: MCF7; experiment: Effect on glutathione peroxidase level in human MCF7 cells assessed per mg protein at 5 ug/ml after 24 hrs (reference value: 11.20 +/- 1.36 U/mg of protein); format: functional
[23] = tested on: MCF7; experiment: Increase in hydrogen peroxide level in human MCF7 cells; format: functional, cell-based
[24] = tested on: MCF7; experiment: Effect on glutathione level in human MCF7 cells assessed per mg protein at 20 ug/ml by Ellman method after 24 hrs (reference value: 39.82 +/- 4.20 nmol/mg of protein); format: functional
[25] = tested on: MCF7; experiment: Effect on CAT level in human MCF7 cells assessed per mg protein at 5 ug/ml after 24 hrs (reference value: 7.90+/- 0.67 U/mg of protein); format: functional
[26] = tested on: MCF7; experiment: Effect on CAT level in human MCF7 cells assessed per mg protein at 10 ug/ml after 24 hrs (reference value: 7.90+/- 0.67 U/mg of protein); format: functional
[27] = tested on: MCF7; experiment: Effect on glutathione peroxidase level in human MCF7 cells assessed per mg protein at 20 ug/ml after 24 hrs (reference value: 11.20 +/- 1.36 U/mg of protein); format: functional
[28] = tested on: MCF7; experiment: Effect on hydrogen peroxide level in human MCF7 cells assessed per mg protein at 20 ug/ml by Wolf's method after 24 hrs (reference value: 12.50 +/- 1.54 nmol/mg of protein); format: functional
[29] = tested on: MCF7; experiment: Effect on CAT level in human MCF7 cells assessed per mg protein at 2 ug/ml after 24 hrs (reference value: 7.90+/- 0.67 U/mg of protein); format: functional
[30] = tested on: MCF7; experiment: Effect on DNA level in human MCF7 cells assessed per 10 '6 cells at 20 ug/ml after 24 hrs (reference value: 6.80 +/- 0.70 ug/10^6 cells); format: functional; summary of the method: as §1
[31] = tested on: MCF7; experiment: Effect on SOD level in human MCF7 cells assessed per mg protein at 5 ug/ml after 24 hrs (reference value: 27.61+/- 3.72 U/mg of protein); format: functional
[32] = tested on: MCF7; experiment: Effect on DNA level in human MCF7 cells assessed per 10 '6 cells at 5 ug/ml after 24 hrs (reference value: 6.80 +/- 0.70 ug/10^6 cells); format: functional; summary of the method: as §1
[33] = tested on: MCF7; experiment: Increase in SOD level in human MCF7 cells; format: functional, cell-based
[34] = tested on: MCF7; experiment: Antiproliferative activity against human MCF7 cells after 24 hrs by MTT assay; format: functional, cell-based
Summary of the method: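 MCF-7 cells (DMEM, 10% heat-inactivated FCS, penicillin/streptomycin, 37 °C, 5% CO2) plated at 0.65 × 10⁵ cells/well and given 24 h to attach. Exposed to compound or cisplatin at 2, 5, 10 or 20 µg/ml for 24 h at 37 °C. MTT added for 4 h, formazan dissolved in DMSO, absorbance read at 570 nm. Viability taken relative to untreated cells and IC50 derived.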

[35] = tested on: MCF7; experiment: Decrease in DNA level in human MCF7 cells assessed per 10 '6 cells after 24 hrs relative to control; format: functional, cell-based; summary of the method: as §1
[36] = tested on: MCF7; experiment: Effect on CAT level in human MCF7 cells assessed per mg protein at 20 ug/ml after 24 hrs (reference value: 7.90+/- 0.67 U/mg of protein); format: functional

SMILES: Cc1nc(-n2ncc3c(Cl)ncnc32)c2c3c(sc2n1)CCc1ccccc1-3
- Activity [1]: 8 U/mg protein
- Activity [2]: 4 µg/10^6 cells
- Activity [3]: Dose-dependent effect
- Activity [4]: 37.85 nmol
- Activity [5]: 7 U/mg protein
- Activity [6]: 29.5 nmol
- Activity [7]: 6.7 µg/10^6 cells
- Activity [8]: 4.85 µg/10^6 cells
- Activity [9]: Dose-dependent effect
- Activity [10]: 160 U/mg protein
- Activity [11]: 8.75 µg/10^6 cells
- Activity [12]: 35.8 nmol
- Activity [13]: Dose-dependent effect
- Activity [14]: 80.2 U/mg protein
- Activity [15]: Dose-dependent effect
- Activity [16]: 6.5 µg/10^6 cells
- Activity [17]: 7.5 µg/10^6 cells
- Activity [18]: 25.45 nmol
- Activity [19]: 201 U/mg protein
- Activity [20]: 28.23 nmol
- Activity [21]: 27.2 nmol
- Activity [22]: 7.6 U/mg protein
- Activity [23]: Dose-dependent effect
- Activity [24]: 25 nmol
- Activity [25]: 4.9 U/mg protein
- Activity [26]: 4.2 U/mg protein
- Activity [27]: 6.7 U/mg protein
- Activity [28]: 52.33 nmol
- Activity [29]: 5.8 U/mg protein
- Activity [30]: 3.85 µg/10^6 cells
- Activity [31]: 90.6 U/mg protein
- Activity [32]: 4.46 µg/10^6 cells
- Activity [33]: Dose-dependent effect
- Activity [34]: Dose-dependent effect
- IC50 ([34]; MCF7, 24 h): 7 µg/mL (≈ 17.3 µM)
- Activity [35]: Dose-dependent effect
- Activity [36]: 3.65 U/mg protein
